# Screening data deposited in PubChem BioAssay by several laboratories.
# hERG rescue: compounds protecting human hERG from proarrhythmic drug block. Q12809. CHO-hERG, FluxOR thallium flux, dofetilide IC70 present. activation (rescue from dofetilide block), less the hit threshold, % at 10 µM. hit rate 0.51% among 310,000;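 active = activation above the mean of controls blocked by dofetilide plus 5 SD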;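 also: thallium influx through hERG after potassium depolarization seen as dye fluorescence rise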
# KCNK3 block: human KCNK3 channel inhibition, primary screen; B-score at 10 µM; CHO-KCNK3 thallium flux, FluxOR fluorescence; active compounds read low; AID 602410; O14649; hit rate 0.84% among 340,000;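 active = B-score under library mean minus 4 SD, starting fluorescence ratio at most library mean plus 5 SD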;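 also: more negative B-score means stronger inhibition of thallium flux through KCNK3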
# KCNQ1 pot: potentiates or activates the human KCNQ1 potassium channel. B-score at 10 µM. CHO-K1 KCNQ1, thallium flux FluxOR fluorescence; active compounds read high. hit rate 0.35% among 310,000. P51787;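 active = fluorescence ratio B-score, a plate-corrected score, at least three library SD, with initial intensity B-score within 5 SD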
# Target sequence (P51787 whole entry, looked up): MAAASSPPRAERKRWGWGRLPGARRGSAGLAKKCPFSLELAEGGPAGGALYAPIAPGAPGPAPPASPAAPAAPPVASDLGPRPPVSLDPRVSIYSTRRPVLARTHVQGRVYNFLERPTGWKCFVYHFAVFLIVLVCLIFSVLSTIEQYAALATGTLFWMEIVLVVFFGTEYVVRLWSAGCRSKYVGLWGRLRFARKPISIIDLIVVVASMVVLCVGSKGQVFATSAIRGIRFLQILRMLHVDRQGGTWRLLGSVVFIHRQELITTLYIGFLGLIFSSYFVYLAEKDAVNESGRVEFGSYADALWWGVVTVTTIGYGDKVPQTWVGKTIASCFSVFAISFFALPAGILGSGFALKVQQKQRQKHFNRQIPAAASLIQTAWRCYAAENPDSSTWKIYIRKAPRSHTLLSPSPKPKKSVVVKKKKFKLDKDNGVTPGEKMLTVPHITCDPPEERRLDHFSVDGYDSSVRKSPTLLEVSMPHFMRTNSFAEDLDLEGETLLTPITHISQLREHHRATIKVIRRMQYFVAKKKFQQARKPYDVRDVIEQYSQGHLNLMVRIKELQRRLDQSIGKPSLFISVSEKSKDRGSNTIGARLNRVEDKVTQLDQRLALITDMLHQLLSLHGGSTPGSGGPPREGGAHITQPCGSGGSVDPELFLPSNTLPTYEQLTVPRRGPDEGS
#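 Material: CHO-K1 cells stably expressing KCNQ1. Medium: assay buffer for compound exposure, DMSO matched across wells. Reagent: K+/Tl+ depolarizing stimulus. Compound dosing: single-concentration screen. Times: 37 °C overnight plating, 90-min dark dye load, 20-min compound pretreatment. Technique: FluxOR Tl+ flux fluorescence.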
# KCNK9 block: inhibitors of human KCNK9 two-pore domain potassium channel; Q9NPC2; hit rate 1.2% among 310,000; AID 488922; HEK293 KCNK9, FluxOR thallium flux fluorescence; active compounds read low; B-score at 10 µM;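 active = ratio B-score over 3 SD below the library mean, with starting fluorescence within 5 SD of its mean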;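 also: negative B-score means less thallium flux so channel inhibition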
# KCNQ1 block: human KCNQ1 channel inhibition. AID 2642. CHO-K1 KCNQ1, FluxOR thallium flux fluorescence; active compounds read high. B-score at 10 µM. P51787. hit rate 1.3% among 310,000;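 active = compounds whose thallium flux B-score, printed positive for inhibition, exceeds three library SD while starting fluorescence stays within three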;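 also: channel opened by potassium depolarization with thallium stimulus after 20 min compound exposure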
# Cl transport mod: KCC2 (human) Cl- transport modulation | Q9H2X9 | KCC2 cells, thallium flux FluoZin-2 fluorescence | hit rate 2.2% among 190,000 | B-score of Tl+ flux slope (higher = more flux/activation; lower = inhibition) at 10 µM;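 active = thallium flux slope and its plate-corrected score both differing from the plate sample mean at a set confidence after two filtering rounds, in either direction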;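 also: slope of fluorescence scaled to starting intensity during 10 to 20 s after thallium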
# KCC2 sec1: KCC2 (human) modulation, secondary assay; normalised thallium flux (F/F0 slope) at 10 µM; HEK293-KCC2, thallium flux, FluoZin2 fluorescence; active compounds read high; hit rate 15% among 3,700; AID 1713; shares compounds with Cl transport mod;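 active = thallium flux slope above the same plate's solvent-only control mean plus 3 SD; inconclusive = the two replicate wells disagree; inactive = no significant difference from solvent-only control wells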
# KCC2 bumet counter: thallium flux persisting under bumetanide in KCC2 cells, counter-screen secondary assay. shares compounds with Cl transport mod. HEK293-KCC2 + bumetanide/ouabain, thallium flux FluoZin2; active compounds read high. normalized thallium flux at 10 µM. hit rate 49% among 3,700. AID 1714;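 active = thallium entry rate above the same plate's blocked-transporter control wells by more than 3 SD; inconclusive = the two repeat wells disagree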;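 also: raw slope of fluorescence over initial fluorescence between 10 and 20 s after thallium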
# KCC2 sec2: confirmation of human KCC2 transport modulators; shares compounds with Cl transport mod; HEK293-KCC2, thallium flux FluoZin2 fluorescence; actives lie on both sides; F/F0 rise rate, 10–20 s post-thallium; normalized thallium flux at 10 µM; hit rate 23% among 3,700;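 active = thallium flux slope more than 3 SD above or below the plate's solvent-only control mean, mostly below; inconclusive = the two repeat wells disagreed; inactive = no significant shift from solvent-only controls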;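 also: raw slope with 0.1% DMSO as baseline and bumetanide as block control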
# HEK counter1: parental HEK flux effect, counter-screen. shares compounds with Cl transport mod. HEK293 parental cells, thallium flux FluoZin2, ouabain; baseline-ratio fluorescence slope, 10–20 s after thallium. thallium flux rate (normalised fluorescence) at 10 µM. hit rate 46% among 3,700. AID 1716;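 active = thallium flux rate significantly above the same plate's solvent-only control wells, beyond their mean plus 3 SD; inconclusive = the two replicate wells gave conflicting results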
# KCC2 ouabain: KCC2 (human) modulation, ouabain retest; raw Tl+ flux slope (below DMSO = inhibition, above = activation) at 10 µM; hit rate 48% among 3,700; HEK293-KCC2, thallium flux FluoZin2 fluorescence; bidirectional: low = inhibitor, high = activator; AID 1717; shares compounds with Cl transport mod;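 active = thallium flux slope beyond 3 SD from same-plate DMSO control mean in most replicates, usually higher, sometimes lower; inconclusive = repeat tests gave conflicting results; inactive = no significant difference from controls in most replicates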;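 also: slope of initial-normalized fluorescence between seconds 10 and 20 after thallium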
# HEK counter2: acts in parental HEK cells, second KCC2 counter-screen; shares compounds with Cl transport mod; HEK293 parental, thallium flux FluoZin-2 fluorescence slope; thallium flux slope at 10 µM; hit rate 33% among 3,700; AID 1718;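 active = thallium flux slope above the same plate's solvent-control mean plus 3 SD in both duplicate wells; inconclusive = duplicate wells that disagreed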;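 also: run without ouabain in cells lacking the KCC2 cotransporter; slope of fluorescence scaled to its starting value between 10 and 20 s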
# Starred values were filed as active, the others as inactive; i = inactive; u = inconclusive; x = not tested or not shown. In the library only some 4.1% were active in any assay of this set; here they are far more common.
SMILES,hERG rescue,KCNK3 block,KCNQ1 pot,KCNK9 block,KCNQ1 block,Cl transport mod,KCC2 sec1,KCC2 bumet counter,KCC2 sec2,HEK counter1,KCC2 ouabain,HEK counter2
CCOC(=O)c1c(-c2cccs2)csc1NC(=O)CCCC(=O)O,-5,i,i,i,i,x,0.016,0.006*,0.027,u,0.015,0.0089
CC(C(=O)NC(=O)NC1CCCCC1)N1CCN(c2ccc(O)cc2)CC1 (stereo not drawn),x,i,x,x,x,x,x,x,x,x,x,x
COc1ccc(N2C(=O)c3cccc4cccc(c34)C2=O)cc1,-7,i,i,i,i,x,x,x,x,x,x,x
O=C(CCCN1C(=O)/C(=C\c2ccccc2)SC1=S)Nc1cccc(C(=O)O)c1,-6,i,i,i,i,x,x,x,x,x,x,x
CCn1c(SCC(=O)NC2CCCC2)nnc1-c1cccnc1,-4,i,i,i,i,x,x,x,x,x,x,x
COc1cc2[nH]c(=S)n(C3CC3)c(=O)c2cc1OC,1,i,i,i,i,-1.3,x,x,x,x,x,x
c1ccc(NCc2nc3ccccc3n2CCOc2ccccc2)cc1,-5,i,i,i,i,-8.2e-05,x,x,x,x,x,x
CN(C)c1nc(NCc2ccccc2)nc(N/N=C/c2ccccc2F)n1,-6,x,i,i,i,x,x,x,x,x,x,x
O=C(NCCc1c[nH]c2ccccc12)c1cc(S(=O)(=O)N2CCCCC2)ccc1N1CCOCC1,-5,i,i,i,i,x,0.0059,0.0046,u,0.0069,0.015*,0.012
CC(C)(C)NC(=S)N/N=C/c1c(Cl)cccc1Cl,-4,i,i,i,i,7.8*,0.0075,0.0094*,0.03,0.012*,0.022,0.013*
COc1ccc(N/C=C2\CCOC2=O)cc1,-6,i,i,i,i,0.076,x,x,x,x,x,x
Cn1c(O)c(N=NC(=S)Nc2ccccc2F)c2cc(S(=O)(=O)N3CCOCC3)ccc21,11*,i,i,i,i,37*,0.016*,0.056*,0.036,u,0.044*,u
Cn1c(-c2ccc3c(c2)OCO3)cnc1NC(=O)CCC(=O)NCCc1ccccc1,-20,i,i,i,i,-3.7*,0.0077,0.0066,0.03,0.0078,0.019,u
CCCC1(C2CCCC2)NC(=O)NC1=O (stereo not drawn),x,i,x,x,x,x,x,x,x,x,x,x
Cc1cccc(CSC(Nc2ccc(F)cc2)=C(C#N)C#N)c1,-19,i,i,i,8*,-5*,0.0073,0.0064,0.029,0.0057*,0.059*,0.01
S=C(NCc1ccco1)N/N=C/c1ccccc1Cl,-2,i,i,i,i,7.3*,0.0089,0.018*,0.031,0.0095*,0.034*,u
CCC(C)NC(=O)c1ccc(N2CC3CC(C2)c2cccc(=O)n2C3)c(NC(=O)c2ccc(Br)o2)c1 (stereo not drawn),-9,i,i,i,i,x,x,x,x,x,x,x
C/C(=N/NC(=O)c1ccc(Br)o1)c1cccc(NC(=O)c2ccc(F)cc2)c1,-11,i,i,i,i,x,x,x,x,x,x,x
Cc1nc(NC(=S)NC(=O)c2ccccc2)sc1C,-7,i,i,i,i,46*,0.015*,0.06*,0.034,0.028*,0.037*,0.013*
Cc1cc2nc(-c3ccc(SCc4ccc(C(=O)O)cc4)nc3)[nH]c2cc1C,-9,i,i,i,i,-4*,0.0072,0.0037,0.026,u,0.014*,0.0091
CC1CCCCC12NC(=S)N(c1ccccc1)N2 (stereo not drawn),-3,i,i,i,i,8.1*,u,0.022*,0.034,0.016*,0.027,0.012*
O=C(NCc1ccc2c(c1)OCO2)c1ccc(COc2cc(Cl)ccc2Cl)o1,-11,i,i,i,i,-5.7*,0.0077,0.0043,0.023*,0.0069,0.015*,0.0095
Cc1ccc2[nH]c(=O)c(C(c3nnnn3CC3CCCO3)N3CCc4ccccc4C3)cc2c1 (stereo not drawn),-17,i,i,i,i,0.39,x,x,x,x,x,x
CC(Oc1ccccc1)C(=O)N1CCN(c2ccc(N3CCCCC3)nn2)CC1 (stereo not drawn),-14,i,i,i,i,x,x,x,x,x,x,x
CSc1ccccc1NC(=S)Nc1cccc(C(F)(F)F)c1,-12,i,i,i,i,0.28,x,x,x,x,x,x
SMILES,hERG rescue,KCNK3 block,KCNQ1 pot,KCNK9 block,KCNQ1 block,Cl transport mod,KCC2 sec1,KCC2 bumet counter,KCC2 sec2,HEK counter1,KCC2 ouabain,HEK counter2
Cc1onc(C(=O)N2CCN(Cc3ccccc3)CC2)c1[N+](=O)[O-],-8,i,i,i,i,-4.1*,0.0088,0.0065,u,0.0075,0.019*,0.01
CC1=CC(C)(C)n2c(O)c(N=NC(N)=S)c3cc(C)cc1c32,-6,i,i,i,i,8.7*,0.012*,0.033*,0.03,0.016*,u,0.011*
CCC(C)(C)C1CCC2(CC1)NC(=O)N(CC(=O)N1CCN(C(=O)c3ccco3)CC1)C2=O (stereo not drawn),x,i,x,x,x,x,x,x,x,x,x,x
CN(C)S(=O)(=O)c1cccc(COc2ccccc2C(=O)Nc2ccccc2)c1,-10,i,i,i,i,x,x,x,x,x,x,x
O=S1(=O)c2ccccc2OC(COCc2ccccc2)CN1Cc1ccccc1 (stereo not drawn),x,i,x,x,x,x,x,x,x,x,x,x
COc1ccc(C2=NOC(C)(c3nnc(Cc4ccccc4)o3)C2)cc1 (stereo not drawn),-1,i,i,i,i,x,x,x,x,x,x,x
COc1cc(/C=C(\C#N)C(=O)NCc2ccccc2)ccc1OCc1ccc(C(=O)O)cc1,-10,i,i,i,i,-4.1*,0.0087,0.0088*,0.034,0.0084,u,0.011
O=C1COc2ccccc2N1Cc1ccc(Cl)cc1,-10,i,i,i,i,x,x,x,x,x,x,x
Cc1cc(S(=O)(=O)N(C)CCc2ccccc2)ccc1-n1cnnn1,-2,i,i,i,i,-4.6*,0.0082,0.0047,0.024*,0.0074,0.016*,0.01
